WT yeast gro inh: growth inhibition of WT strain, primary screen, mitochondrial fusion inhibitor project, WT and mutant strains, chemical genetic; mitochondrial fusion phenotypic screen; inhibition, % at 10 µM; hit rate 2.1% among 190,000; AID 1362, 2008; in the data active = inhibition above about 58%; tested in S. cerevisiae
Calpain2 inh: inhibitors of pig calpain II, primary screen, biochemical, fluorogenic peptide substrate, 1536-well; inhibition, % at 16 µM; purified calpain II, 30 min; hit rate 0.37% among 220,000;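 active = inhibition above about 50%, limit read from the data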
PMI activator: activators of human PMI, primary screen, biochemical, fluorescence intensity, near-Km mannose 6-phosphate; hit rate 0.005% among 190,000; activation factor at 20 µM; purified human PMI, coupled resazurin fluorescence, 20 min; stronger effect = higher value; 1 = vehicle control, 0 substrate-free wells; Mannose-6-phosphate isomerase (Homo sapiens), P34949;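 active = activation factor of 2 or more at 20 µM, relative to plate controls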
PMI act hi M6P: human PMI activators, high substrate, primary screen, biochemical, fluorescence intensity, near-saturating mannose 6-phosphate. Mannose-6-phosphate isomerase (Homo sapiens), P34949. coupled PMI enzyme assay, resazurin fluorescence, 20 min; stronger effect = higher value; 1 = untreated enzyme, 0 = substrate-free blank. activation factor at 20 µM. hit rate 0.34% among 190,000;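 active = activation factor of 2 or more at 20 µM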
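Test system: human PMI in coupled enzyme assay; Input: PMI at 15 ng/mL final; Medium: HEPES buffer, pH 7.4; Schedule: 20 min incubation at room temperature; Technique: resorufin fluorescence at Ex 544/Em 590 nm; Compound: 20 µM single dose; Probe or stimulus: Near-saturating mannose-6-phosphate, 1.0 mM.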
Rad51 HR inh: human RAD51 strand exchange inhibitors, primary screen, biochemical, fluorescence. hit rate 0.085% among 200,000. DNA repair protein RAD51 homolog 1 (Homo sapiens), Q06609. AID 1385, 2008. inhibition, % at 10 µM. hRad51 DNA strand exchange, fluorescence dequenching;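 active = inhibition above 40% at the single screening dose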
Target sequence (Q06609 whole entry, looked up): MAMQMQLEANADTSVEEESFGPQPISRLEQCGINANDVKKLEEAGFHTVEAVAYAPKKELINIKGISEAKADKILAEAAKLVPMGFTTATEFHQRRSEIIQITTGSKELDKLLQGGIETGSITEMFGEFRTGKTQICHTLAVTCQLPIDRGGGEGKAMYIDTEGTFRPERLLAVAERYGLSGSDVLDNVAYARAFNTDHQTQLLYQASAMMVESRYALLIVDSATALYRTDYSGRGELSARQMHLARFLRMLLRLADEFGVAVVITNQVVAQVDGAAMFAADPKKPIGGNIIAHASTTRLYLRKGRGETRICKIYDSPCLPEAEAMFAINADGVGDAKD
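Assay system: Human Rad51 nucleoprotein filaments preassembled on unlabelled ssDNA | Reagent: Donor/quencher-labelled 47-bp dsDNA substrate | Doses: One concentration, 10 µM final | Times: 37 °C 15-min filament assembly, 30-min compound preincubation, 15-min exchange | Technique: Fluorescein emission 520 nm, excitation 485 nm | Benchmarks: Plate control and blank wells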
Lmaj promast: Leishmania major promastigote growth inhibition, primary screen | inhibition, % at 10 µM | Leishmania major promastigotes, resazurin fluorescence viability | hit rate 9% among 200,000; in the data active = inhibition above about 50%;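 also: promastigotes grown with compound for 44 hours at 28 °C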
Each line names hits and unclear results; the compound was inactive in the other large screens. In the library only some 9.8% were active in any assay of this set; here they are far more common.

COC(=O)C1C(=O)C2=C(CC1C)NC(C)=C(C(=O)OC1CCCC1)C2c1ccc(N(C)C)cc1 (stereo not drawn)	Lmaj promast 59
O=C(N/N=C/c1cccc([N+](=O)[O-])c1)c1cccc(Br)c1	none
Cc1[nH]c2ccc(F)cc2c1CCN(Cc1ccco1)C(=S)NC(C)(C)C	WT yeast gro inh 67
CCOC(=O)c1cnc(SCC(=O)N2CCOCC2)nc1N	none (no result: PMI activator, PMI act hi M6P)
COc1ccc(CC2(CO)CCN(Cc3cccc4nccnc34)CC2)cc1	none
O=C(Nc1ccccc1-c1ccccc1)NC1CC2CCCC(C1)N2Cc1ccc(F)cc1 (stereo not drawn)	Lmaj promast 69
CSc1ccc(CN2CCN(CC=C(C)C)C(CCO)C2)cc1 (stereo not drawn)	Lmaj promast 65
COc1cc(NC(=O)COc2ccc(Cl)cc2)ccc1NC(=O)C(C)C	none (no result: WT yeast gro inh, PMI activator, PMI act hi M6P, Rad51 HR inh, Lmaj promast)
Cn1c(SCC(=O)N2CCN(c3ccccc3)CC2)nnc1-c1ccccc1	none
CNCCC1Sc2ccccc2Oc2ccccc21 (stereo not drawn)	Lmaj promast 95
Cc1nc(-c2coc3c(CN(C)C)c(O)ccc3c2=O)cs1	none
CC(NC(=O)c1ccccc1)c1nc2ccccc2n1Cc1ccc(C#N)cc1 (stereo not drawn)	none
COC(=O)c1sccc1NC(=O)CSCCc1ccccn1	none
S=C(NCCCN1CCOCC1)N1CCN(c2nc(-c3ccc(Cl)cc3)cs2)CC1	WT yeast gro inh 89, Lmaj promast 76
COc1cc(/C=N/OCC(=O)Nc2cc(C)cc(C)c2)ccc1OCc1ccc(Cl)cc1	Lmaj promast 96.2
COCCN(C(=O)c1cc(OC)c(OC)c(OC)c1)c1c(N)n(Cc2ccccc2)c(=O)[nH]c1=O	none (no result: Rad51 HR inh)
Cc1ccc(Oc2ccc(-c3nc(N)nc(N)n3)cc2)cc1	Lmaj promast 97.6
N#Cc1ccsc1NC(=O)COC(=O)c1cc2ccccc2cc1O	Lmaj promast 79
Fc1ccc(COc2cccc(CNCc3ccncc3)c2)cc1	Lmaj promast 96
COC(=O)C1=CN(Cc2ccc(OC)cc2)C=C(C(=O)OC)C1c1cccs1	Lmaj promast 100
CN(C)CCOC(c1ccc(Cl)cc1)c1ccccn1 (stereo not drawn)	none
N#CC1CC(c2ccccc2)Nc2cc(Cl)ccc2N1 (stereo not drawn)	none (no result: WT yeast gro inh, PMI activator, PMI act hi M6P, Lmaj promast)
CC1CCCCN1C(=O)CN1CCC(c2nc3ccc(Cl)cc3[nH]2)CC1 (stereo not drawn)	none
COc1cc(C)c2c(c1C=O)Oc1c(c(C)c(O)c3c1C(O)OC3=O)OC2=O (stereo not drawn)	Rad51 HR inh 47
Cc1cc(C)nc(/N=C(\N)N(Cc2ccccc2)Cc2ccccc2)n1	Lmaj promast 90
CCC(C)NCCCOc1ccc([N+](=O)[O-])cc1 (stereo not drawn)	none (no result: Rad51 HR inh)
O=c1cc(Nc2ccc3c(c2)OCO3)[nH]c(=O)n1-c1ccc(Br)cc1	Lmaj promast 99
Cc1nn(CC(=O)NCc2ccccc2)c(=O)c2ccccc12	none
OC(COc1ccc(Br)cc1)CN1CCOCC1 (stereo not drawn)	none
CCCCNC(=O)/C=C/c1ccc(S(=O)(=O)Nc2ccc(OC)cc2)cc1	none
CCCCCC(=O)N/N=C(\C)c1ccccn1	Lmaj promast 93.0
Cc1ccc(C(=O)N/N=C\c2ccc([N+](=O)[O-])s2)cn1	Lmaj promast 100
Oc1ccc(/C=N/n2c(-c3ccco3)csc2=Nc2cccnc2)c(O)c1	Lmaj promast 99
CCc1nn(CC(=O)Nc2ccc(Br)c(C)c2)c(=N)s1	none
O=C(Nn1c(Cc2ccccc2)nc2ccccc2c1=O)c1c(O)c2cccc3c2n(c1=O)CCC3	WT yeast gro inh 68.3
Cc1cc(C)cc(NC(=S)N2CCC(N(C)CC3CCCO3)CC2)c1 (stereo not drawn)	Lmaj promast 67
COc1ccc(-n2cnnc2SCC(=O)Nc2cc(S(=O)(=O)N3CCCCC3)ccc2C)cc1	Lmaj promast 67
CC1CCN(S(=O)(=O)N2CCC(C(=O)NCc3cccnc3)CC2)CC1	none (no result: WT yeast gro inh, PMI activator, PMI act hi M6P, Lmaj promast)
Cc1cc(C)cc(NC(=O)C(=O)NCCc2c[nH]c3ccccc23)c1	Calpain2 inh 65
CNCCCNCc1ccc(SC)cc1	none
NNC(=O)CNC(c1ccccc1)c1cc(Br)ccc1NC(=O)c1ccccc1Br (stereo not drawn)	none
Cc1nn(Cc2ccccc2Cl)c(C)c1NC(=O)NC12CC3CC(CC(C3)C1)C2	WT yeast gro inh 73
O=C(CCC1CCCN(C(=O)Cn2cnnn2)C1)NCc1ccccc1F (stereo not drawn)	none (no result: Rad51 HR inh)
COc1cc(NC(=O)c2cccc(Cl)c2)c(OC)cc1NC(=O)CN1CCCCC1	none (no result: PMI activator, PMI act hi M6P)
O=C(O)c1ccccc1C(=O)N1CCN(C(=O)c2ccccc2Cl)CC1	none
O=C(c1ccc(COc2ccccc2Br)cc1)N1CCCCC1	Lmaj promast 69.8
CCOC(=O)c1cnc(-n2nc(C)cc2C)nc1NCCO	none
CC(=O)c1sc(-c2ccc(F)cc2F)nc1C	none (no result: WT yeast gro inh, PMI activator, PMI act hi M6P, Lmaj promast)
Cc1ccc(C(=O)Nc2cccc([N+](=O)[O-])c2)cc1S(=O)(=O)Nc1ccc(NC(=O)c2ccccc2)cc1	Lmaj promast 62.3
CC12CCC(C(=O)N/N=C/c3ccc(O)cc3O)(OC1=O)C2(C)C (stereo not drawn)	none (no result: WT yeast gro inh, PMI activator, PMI act hi M6P, Rad51 HR inh, Lmaj promast)
COc1ccc(-n2cc(CNC3CCC(O)CC3)c(-c3cccc(F)c3)n2)cc1 (stereo not drawn)	Lmaj promast 84 (no result: Rad51 HR inh)
c1ccc2c(c1)NC1(CCCC1)n1c-2nc2ccccc21	none
Cc1cc(OCC(=O)Nc2ccncc2)c(C)cc1Br	WT yeast gro inh 60
COc1cccc(/C=N/Nc2ncnc3c2ncn3Cc2ccccc2)c1O	Lmaj promast 88
CN(Cc1cc(=O)n2ccsc2n1)C1CCCCC1	none
CC1(c2ccccc2)CC(C)(C)N2C(=O)/C(=C3\SC(=S)NC3=O)c3cccc1c32 (stereo not drawn)	WT yeast gro inh 61
CC(OCCN1CCCC1)(c1ccc(F)cc1)c1ccc(F)cc1	Lmaj promast 100.1
CC(Sc1nc(-c2ccccc2)cs1)C(=O)Nc1ccc(Cl)cn1 (stereo not drawn)	none
CCOC(=O)C1(Cc2cccc(OC)c2)CCN(Cc2cccn2-c2ccccn2)CC1	none (no result: Rad51 HR inh)
CSCCC(NC(=O)c1ccoc1C)C(=O)O (stereo not drawn)	Lmaj promast 65
O=C(Nc1ccc(CN2CCS(=O)(=O)CC2)cc1)c1ccc(Cl)cc1	none (no result: WT yeast gro inh, PMI activator, PMI act hi M6P, Lmaj promast)
COc1ccc2nc3sc(C(=O)NCCCN4CCc5ccccc5C4)cc3cc2c1	Lmaj promast 100
CCCCC(=O)Nc1nnc(-c2ccco2)o1	none

Source: PubChem BioAssay
